The record followed here is ChEMBL document CHEMBL5705892, “MK-2206, an allosteric Akt inhibitor, enhances antitumor efficacy by standard chemotherapeutic agents or molecular targeted drugs in vitro and in vivo” (Mol Cancer Ther, 2010).

Calls of active or inactive are those of the source. No cut-off for these calls is given here. A value given as a limit tells only on which side of the number the result lay.

For one series, the system named is UMC-11. The series is described as follows: Induction of apoptosis in human UMC-11 cells assessed as fold induction of capsase-3/7 activity measured after 24 to 48 hrs in presence of gemcitabine by caspase-glo 3/7 assay. As to conditions: time 24-48 hrs. Type of series: functional.
The subject of the next series is NCI-H292. The series is described as follows: Antitumor activity against human NCI-H292 cells xenografted in CD-1 mouse assessed as tumor growth suppression at 120 mg/kg, po administered 3 times per week for 2 weeks and measured twice a week during compound dosing by caliper method. In kind it is functional, organism-based. In short, it runs like this:
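Female CD1-nude mice carried s.c. NCI-H292 cells in Matrigel/PBS and were randomized at 0.2 cm³, n = 5. […] MK-2206 (30% Captisol) was given 2 h later at 120 mg/kg po on days 0, 2, 4, 7, 9, 11, or at 360 mg/kg on days 0 and 7. Control received vehicle. Caliper volume twice weekly.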
On the technique in general: A xenograft is tissue or cells of one species grown in another, often human tumour cells in immunodeficient mice.

The next series concerns NCI-N87. The series is described as follows: Antiproliferative activity against human NCI-N87 cells assessed as reduction in cell proliferation measured after 72 hrs by celltiter-glo assay. In kind it is functional, cell-based. As to conditions: NCI-N87, 72 h. In outline:
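Cells in RPMI 1640 with 10% heat-inactivated FBS at 37°C and 5% CO₂ were seeded at 2 to 3 × 10³ per well. […] Growth was read as cellular ATP by CellTiter-Glo.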
(ATP-based viability assays read luminescence as a measure of living cells.)

The nature of series [1]: Effect on total S6 protein expression in human HCC70 cells at 1 umol/L measured after 3 to 24 hrs in presence of lapatinib by Western blot analysis. Type of series: toxicity, cell-based. The settings on record: hcc70, 1 µM, time 3-24 hrs, dose 1 µmol/L. In short, it runs like this:
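HCC70 cells at ~70% confluence were exposed to 1 µmol/L MK-2206, 10 µmol/L lapatinib, or both for 0, 3, 6, 12 or 24 h. Cells were lysed in Tris-HCl pH 7.5/NaCl/1% Triton X-100 with protease and phosphatase inhibitors. Lysates were run on SDS-PAGE and immunoblotted.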
On the technique in general: Immunoblotting shows a protein as a band on a membrane.

Another series relates to HCC1954. The series is described as follows: Synergistic antiproliferative activity against human HCC1954 cells assessed as combination index at ED75 measured after 96 hrs in presence of lapatinib by celltiter-glo assay. Type of series: functional.
Another series concerns BT-474. The series is described as follows: Synergistic antiproliferative activity against docetaxel pretreated human BT-474 cells assessed as combination index at ED75 measured after 72 hrs by celltiter-glo assay. Type of series: functional.
The nature of series [2]: Toxicity in human NCI-H292 cells xenografted CD-1 mouse assessed as weight loss at 120 mg/kg, po administered 3 times per week for 2 weeks starting 2 hrs post-erlotinib treatment and measured on day 16. In kind it is organism-based. As to conditions: in vivo, 384 h, time 16 day. In short, it runs like this:
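Female CD1-nude mice bearing s.c. NCI-H292 tumours (cells in 50% Matrigel/50% PBS, left flank), randomized at mean 0.2 cm³, n=5/group. Body weight monitored; treatment period ended day 16.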

Series [3] relates to SK-BR-3. The series is described as follows: Synergistic antiproliferative activity against human SK-BR-3 cells assessed as combination index at ED75 measured after 96 hrs in presence of lapatinib by celltiter-glo assay. In kind it is functional.
Series [4] deals with SK-BR-3. The series is described as follows: Synergistic antiproliferative activity against human SK-BR-3 cells assessed as combination index at ED90 measured after 72 hrs in presence of lapatinib by celltiter-glo assay. In kind it is functional.
The subject of the next series is HCC70. The series is described as follows: Synergistic antiproliferative activity against human HCC70 cells assessed as combination index at ED50 treated 24 hrs prior to lapatinib and measured after 72 hrs by celltiter-glo assay. Type of series: functional. As to conditions: time 96 hrs.
A further series has as its system MDA-MB-453. The series is described as follows: Synergistic antiproliferative activity against human MDA-MB-453 cells assessed as combination index at ED50 measured after 72 hrs in presence of docetaxel by celltiter-glo assay. In kind it is functional. In short, it runs like this:
(§1)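 Cells grown in RPMI 1640 with 10% heat-inactivated FBS at 37°C, 5% CO₂. Seeded at 2 to 3 × 10³ per well; drugs added 24 h later. […] Viability read as cellular ATP by CellTiter-Glo. CI calculated by Chou–Talalay from median-effect plots at ED50, ED75 and ED90.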

The subject of the next series is NCI-H1993. The series is described as follows: Induction of apoptosis in human NCI-H1993 cells assessed as fold induction of capsase-3/7 activity measured after 24 to 48 hrs in presence of gemcitabine by caspase-glo 3/7 assay. Type of series: functional. The settings on record: time 24-48 hrs.
Series [5] concerns SK-OV-3. The series is described as follows: Antitumor activity against human SK-OV-3 cells xenografted in CB17/icr SCID mouse assessed as tumor growth inhibition at 60 to 120 mg/kg, po administered 3 times per week for 2 weeks and measured twice a week during compound dosing by caliper method. Type of series: functional, organism-based. The settings on record: dose 60-120 mg/kg. In outline: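 SK-OV-3 cells were implanted s.c. into female C.B-17/ICR-scid mice, which were randomized at 0.13 cm³, n = 5. Lapatinib (water) was given at 100 mg/kg po on days 0–4 and 7–11. MK-2206 (30% Captisol) was given at 60 or 120 mg/kg po on days 0, 2, 4, 7, 9, 11. Tumor volume by calipers twice weekly.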

Series [6] has as its system SK-OV-3. The series is described as follows: Synergistic antiproliferative activity against lapatinib pretreated human SK-OV-3 cells assessed as combination index at ED50 measured after 72 hrs by celltiter-glo assay. Type of series: functional.
The test system of the next series is NCI-H460. The series is described as follows: Induction of apoptosis in human NCI-H460 cells assessed as fold induction of capsase-3/7 activity measured after 24 to 48 hrs in presence of carboplatin by caspase-glo 3/7 assay. In kind it is functional. The settings on record: time 24-48 hrs.
The next series concerns Mus musculus. The series is described as follows: In vivo inhibition of AKT in human NCI-H292 cells xenografted mouse at 120 mg/kg, po administered as single dose measured after 12 hrs by immunoprecipitation assay. Type of series: functional, organism-based.
Another series has as its system PC-3. The series is described as follows: Antitumor activity against human PC-3 cells xenografted in CD1 nude mouse assessed as tumor growth inhibition at 120 mg/kg, po administered 3 times per week for 2 weeks starting 24 hrs post docetaxel treatment and measured during compound dosing by caliper method. In kind it is functional, organism-based. In short, it runs like this: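 Male CD1-nude mice received s.c. PC-3 cells and were treated from day 25 after implant, at 0.2 cm³, n = 5. Docetaxel (0.73% ethanol in saline) was given at 5 mg/kg i.v. on day 0. MK-2206 (30% Captisol) was given at 120 mg/kg po on days 1, 3, 5, 8, 10, 12. Caliper volume twice weekly.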

The subject of another series is MDA-MB-468. The series is described as follows: Synergistic antiproliferative activity against human MDA-MB-468 cells assessed as combination index at ED90 measured after 72 hrs in presence of lapatinib by celltiter-glo assay. In kind it is functional.
Series [7] in a line: In vivo inhibition of AKT phosphorylation at S473 residue in human NCI-H292 cells xenografted mouse at 120 mg/kg, po administered as single dose measured after 12 hrs by Western blot analysis relative to control. Type of series: functional.
For a further series, the system named is MCF7. The series is described as follows: Synergistic antiproliferative activity against human MCF7 cells assessed as combination index at ED50 measured after 72 hrs in presence of docetaxel by celltiter-glo assay. Type of series: functional. In outline: as §1
The next series has as its system NCI-H1299. The series is described as follows: Synergistic antiproliferative activity against human NCI-H1299 cells assessed as fold change in erlotinib IC50 at 1 umol/L measured after 72 hrs in presence of erlotinib by celltiter-glo assay relative to erlotinib alone. In kind it is functional. The settings on record: dose 1 µmol/L.

The term IC50 denotes the concentration that inhibits the measured activity by half. For orientation: inhibition in vivo means the relative decrease from the control value, in per cent. Higher therefore signals a strong effect. For the compound `Cl.NC1(c2ccc(-c3nc4ccn5c(=O)[nH]nc5c4cc3-c3ccccc3)cc2)CCC1`, the entries for the “fold change (FC)” value in the series with UMC-11, in the series with NCI-H1993 and in the series on NCI-H460 were 1.2, 1.2 and 1.4, respectively. Also, in the series on NCI-H292, the result was inactive. Further, the IC50 with NCI-N87 worked out at 1.6 µM. Further, the values for the Activity entry in series [1] and in series [2] were “Toxic” and “Non-Toxic”, respectively. The CI75 came to 0.18 in the series with HCC1954, 0.5 with BT-474 and 0.18 in the series on SK-BR-3 [3]. Moreover, the CI90 worked out at 0.09 in the series on SK-BR-3 [4] and 0.16 in the series on MDA-MB-468. In addition, the CI50 with HCC70 was found to be 0.18; in the series on MDA-MB-453, 1.2; in the series on SK-OV-3 [6], 0.18; with MCF7 it was 0.7. The TGI entry in the series with SK-OV-3 [5] and in the series with PC-3 was “Active” throughout. For the same compound, in the series with Mus musculus, the inhibition entry is “Active”. Also, the inhibition in vivo at 120 mg/kg in series [7] is 53.1%. The “Ratio IC50” value with NCI-H1299 is given as >7.9.
